Assay [1] concerns Listeria monocytogenes. Kind of assay: Antimicrobial activity against Listeria monocytogenes ATCC 19111 assessed as growth inhibition rate at 3.64 mg/l after 72 hr by spectrophotometry. The assay is classed as functional. The note with it: ATCC 19111, 72 h, read-out: GI. The method, boiled down: (§1)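 L. monocytogenes was grown at 30 °C in tryptic soy broth, subcultured for 18 h, and exposed to pure volatile compounds (>95% purity). Growth was followed by Bioscreen C optical density every 24 h for 72 h against a 10% Tween 80 control.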

In assay [2] the test system is Bacillus cereus. The assay is described as follows: Antimicrobial activity against Bacillus cereus ATCC 11778 assessed as growth inhibition rate at 3.64 mg/l after 72 hr by spectrophotometry. The format is functional. Particulars: ATCC 11778, 72 h, read-out: GI. The gist of the method: (§2)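 Pure volatile compounds (purity >95%; one at 90%) were tested against B. cereus ATCC 11778. The strain was grown at 30 °C in nutrient broth for 24 h, then subcultured for 18 h. Optical density was read in a Bioscreen C every 24 h for 72 h, with 10% Tween 80 as the control.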

In assay [3] the test system is Staphylococcus aureus. The assay is described as follows: Antimicrobial activity against Staphylococcus aureus ATCC 25923 assessed as growth inhibition rate at 3.64 mg/l after 72 hr by spectrophotometry. The format is functional. Particulars: ATCC 25923, 72 h, read-out: GI.
In assay [4] the test system is Vibrio parahaemolyticus. The assay is described as follows: Antimicrobial activity against Vibrio parahaemolyticus ATCC 33844 assessed as growth inhibition rate at 3.64 mg/l after 72 hr by spectrophotometry. The assay is classed as functional. Particulars: ATCC 33844, 72 h, read-out: GI.
For assay [5], the system named is Escherichia coli. The assay is described as follows: Antimicrobial activity against Escherichia coli O157:H7 ATCC 43894 assessed as growth inhibition rate at 3.64 mg/l after 72 hr by spectrophotometry. The assay is classed as functional. Particulars: O157:H7 ATCC 43894, 72 h, read-out: GI.
Assay [6] deals with Salmonella typhimurium. Kind of assay: Antimicrobial activity against Salmonella enterica subsp. enterica serovar Typhimurium ATCC 14028 assessed as growth inhibition rate at 3.64 mg/l after 72 hr by spectrophotometry. The note with it: ATCC 14028, 72 h, read-out: GI. The assay is classed as functional. The method, boiled down:
(§3)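 Salmonella Typhimurium ATCC 14028 grown in nutrient broth at 30 °C, precultured 24 h, then subcultured 1:100 for 18 h before testing. Single volatile compounds (>95% pure) were added. OD was read every 24 h over 72 h in a Bioscreen C, with 10% Tween 80 as the comparison control.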

Assay [7] concerns Listeria monocytogenes. Kind of assay: Antimicrobial activity against Listeria monocytogenes ATCC 19111 assessed as growth inhibition rate at 4.44 mg/l after 72 hr by spectrophotometry. The format is functional. The note with it: ATCC 19111, 72 h, read-out: GI. The gist of the method:
as §1

The subject of assay [8] is Staphylococcus aureus. Kind of assay: Antimicrobial activity against Staphylococcus aureus ATCC 25923 assessed as growth inhibition rate at 4.44 mg/l after 72 hr by spectrophotometry. The format is functional. The note with it: ATCC 25923, 72 h, read-out: GI.
The test system of assay [9] is Vibrio parahaemolyticus. The assay is described as follows: Antimicrobial activity against Vibrio parahaemolyticus ATCC 33844 assessed as growth inhibition rate at 4.44 mg/l after 72 hr by spectrophotometry. The assay is classed as functional. Particulars: ATCC 33844, 72 h, read-out: GI.
Assay [10] relates to Escherichia coli. The assay is described as follows: Antimicrobial activity against Escherichia coli O157:H7 ATCC 43894 assessed as growth inhibition rate at 4.44 mg/l after 72 hr by spectrophotometry. The format is functional. The note with it: O157:H7 ATCC 43894, 72 h, read-out: GI.
Assay [11] has as its system Bacillus cereus. The assay is described as follows: Antimicrobial activity against Bacillus cereus ATCC 11778 assessed as growth inhibition rate at 4.44 mg/l after 72 hr by spectrophotometry. The format is functional. Particulars: ATCC 11778, 72 h, read-out: GI. The method, boiled down: as §2
Assay [12] relates to Salmonella typhimurium. The assay is described as follows: Antimicrobial activity against Salmonella enterica subsp. enterica serovar Typhimurium ATCC 14028 assessed as growth inhibition rate at 4.44 mg/l after 72 hr by spectrophotometry. The assay is classed as functional. Particulars: ATCC 14028, 72 h, read-out: GI. The method, boiled down: as §3
Assay [13] concerns Listeria monocytogenes. The assay is described as follows: microbe, parasite or virus in culture. Particulars: ATCC 19111, 72 h, read-out: GI.
The test system of assay [14] is Bacillus cereus. The assay is described as follows: microbe, parasite or virus in culture. The note with it: ATCC 11778, 72 h, read-out: GI.
The test system of assay [15] is Staphylococcus aureus. The assay is described as follows: microbe, parasite or virus in culture. Particulars: ATCC 25923, 72 h, read-out: GI.
For assay [16], the system named is Vibrio parahaemolyticus. The assay is described as follows: microbe, parasite or virus in culture. Particulars: ATCC 33844, 72 h, read-out: GI.
For assay [17], the system named is Escherichia coli. The assay is described as follows: microbe, parasite or virus in culture. Particulars: O157:H7 ATCC 43894, 72 h, read-out: GI.
Assay [18] concerns Salmonella typhimurium. Kind of assay: microbe, parasite or virus in culture. The note with it: Salmonella enterica, ATCC 14028, 72 h, read-out: GI.
The subject of assay [19] is Listeria monocytogenes. The assay is described as follows: Antimicrobial activity against Listeria monocytogenes ATCC 19111 assessed as growth inhibition rate at 1.44 mg/l after 72 hr by spectrophotometry. Particulars: ATCC 19111, 72 h, read-out: GI. The format is functional. The method, boiled down: as §1
The subject of assay [20] is Bacillus cereus. The assay is described as follows: Antimicrobial activity against Bacillus cereus ATCC 11778 assessed as growth inhibition rate at 1.44 mg/l after 72 hr by spectrophotometry. The assay is classed as functional. Particulars: ATCC 11778, 72 h, read-out: GI. The gist of the method:
as §2

The test system of assay [21] is Staphylococcus aureus. Kind of assay: Antimicrobial activity against Staphylococcus aureus ATCC 25923 assessed as growth inhibition rate at 1.44 mg/l after 72 hr by spectrophotometry. Particulars: ATCC 25923, 72 h, read-out: GI. The format is functional.
For assay [22], the system named is Vibrio parahaemolyticus. Kind of assay: Antimicrobial activity against Vibrio parahaemolyticus ATCC 33844 assessed as growth inhibition rate at 1.44 mg/l after 72 hr by spectrophotometry. The assay is classed as functional. Particulars: ATCC 33844, 72 h, read-out: GI.
Assay [23] has as its system Escherichia coli. Kind of assay: Antimicrobial activity against Escherichia coli O157:H7 ATCC 43894 assessed as growth inhibition rate at 1.44 mg/l after 72 hr by spectrophotometry. The assay is classed as functional. The note with it: O157:H7 ATCC 43894, 72 h, read-out: GI.
Assay [24] relates to Salmonella typhimurium. The assay is described as follows: Antimicrobial activity against Salmonella enterica subsp. enterica serovar Typhimurium ATCC 14028 assessed as growth inhibition rate at 1.44 mg/l after 72 hr by spectrophotometry. The assay is classed as functional. Particulars: ATCC 14028, 72 h, read-out: GI. The method, boiled down:
as §3

Assay [25] has as its system Listeria monocytogenes. The assay is described as follows: Antimicrobial activity against Listeria monocytogenes ATCC 19111 assessed as growth inhibition rate at 2.36 mg/l after 72 hr by spectrophotometry. The assay is classed as functional. Particulars: ATCC 19111, 72 h, read-out: GI. The gist of the method: as §1
In assay [26] the test system is Staphylococcus aureus. Kind of assay: Antimicrobial activity against Staphylococcus aureus ATCC 25923 assessed as growth inhibition rate at 2.36 mg/l after 72 hr by spectrophotometry. The note with it: ATCC 25923, 72 h, read-out: GI. The format is functional.
Assay [27] relates to Vibrio parahaemolyticus. Kind of assay: Antimicrobial activity against Vibrio parahaemolyticus ATCC 33844 assessed as growth inhibition rate at 2.36 mg/l after 72 hr by spectrophotometry. The assay is classed as functional. Particulars: ATCC 33844, 72 h, read-out: GI.
Assay [28] concerns Escherichia coli. Kind of assay: Antimicrobial activity against Escherichia coli O157:H7 ATCC 43894 assessed as growth inhibition rate at 2.36 mg/l after 72 hr by spectrophotometry. The format is functional. Particulars: O157:H7 ATCC 43894, 72 h, read-out: GI.
Assay [29] relates to Bacillus cereus. The assay is described as follows: Antimicrobial activity against Bacillus cereus ATCC 11778 assessed as growth inhibition rate at 2.36 mg/l after 72 hr by spectrophotometry. The format is functional. The note with it: ATCC 11778, 72 h, read-out: GI. The method, boiled down:
as §2

The subject of assay [30] is Salmonella typhimurium. The assay is described as follows: Antimicrobial activity against Salmonella enterica subsp. enterica serovar Typhimurium ATCC 14028 assessed as growth inhibition rate at 2.36 mg/l after 72 hr by spectrophotometry. The format is functional. The note with it: ATCC 14028, 72 h, read-out: GI. The gist of the method: as §3

The values below come from ChEMBL document CHEMBL3046951, “Volatile constituents from the leaves of Callicarpa japonica Thunb. and their antibacterial activities” (2004).

On to `CCc1ccco1`, for which the inhibition of growth at 3.64 µg/mL in the assay on Listeria monocytogenes [1] amounted to 0%; with Bacillus cereus [2], 0%; in the assay with Staphylococcus aureus [3] it was 4.3%; with Vibrio parahaemolyticus [4], 2.3%; with Escherichia coli [5], 0%; in the assay on Salmonella typhimurium [6], 1.6%.
Turning to `CC1=CC[C@@H]2C[C@H]1C2(C)C` [1R-(+)-ALPHA-PINENE], the inhibition of growth at 4.44 µg/mL came to 0% in the assay with Listeria monocytogenes [7]; 20.8% in the assay with Staphylococcus aureus [8]; 10.7% with Vibrio parahaemolyticus [9]; 0% in the assay on Escherichia coli [10]; 0% with Bacillus cereus [11]; 5.2% with Salmonella typhimurium [12].
`CCO` [ALCOHOL]: the inhibition of growth at 104.72 µg/mL is 0% in the assay with Listeria monocytogenes [13]; 0% in the assay with Bacillus cereus [14]; 3.2% in the assay with Staphylococcus aureus [15]; 3.9% in the assay on Vibrio parahaemolyticus [16]; 2% in the assay on Escherichia coli [17]; 3.4% in the assay on Salmonella typhimurium [18].
For `CCOC(C)=O` [ETHYL ACETATE], the inhibition of growth at 1.44 µg/mL with Listeria monocytogenes [19] was 0%; in the assay on Bacillus cereus [20], 0%; in the assay on Staphylococcus aureus [21], 6.6%; in the assay on Vibrio parahaemolyticus [22] it was 4.5%; with Escherichia coli [23], 0%; in the assay with Salmonella typhimurium [24], 9.3%.
For the molecule `CCCCC=O` [PENTANAL], the inhibition of growth at 2.36 µg/mL with Listeria monocytogenes [25] is 0%; with Staphylococcus aureus [26] it was 6.3%; in the assay on Vibrio parahaemolyticus [27], 0%; with Escherichia coli [28] it was 0%; in the assay on Bacillus cereus [29], 11.3%; in the assay with Salmonella typhimurium [30] it was 4.2%.
